# Assay results reported in the EternaBench riboswitch data.
# Tested on: MS2 coat protein
# Experiment: apparent Kd, MS2 coat protein; higher = weaker binding; RNA-MaP array; FMN 200 µM where present
# In short: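 SNAP-549-labelled MS2 coat protein, doubled from 0.7 or 1.5 nM to 3 µM, was titrated over designs transcribed by stalled E. coli RNA polymerase on Illumina sequencing-chip clusters. Titrations were run without and then with constant ligand in 100 mM Tris-HCl pH 7.5, 80 mM KCl, 4 mM MgCl2, BSA, DTT, yeast tRNA and Tween-20. The apparent Kd is the median of filtered per-cluster fits to green signal normalised to red-channel RNA signal and control-cluster median Fmax.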
# [1] = designed as: ON switch for flavin mononucleotide, no ligand
# [2] = ligand present: flavin mononucleotide, designed as: ON switch for flavin mononucleotide
# [3] = designed as: OFF switch for flavin mononucleotide, no ligand
# [4] = ligand present: flavin mononucleotide, designed as: OFF switch for flavin mononucleotide
Sequence,apparent Kd [1] [nM],apparent Kd [2] [nM],apparent Kd [3] [nM],apparent Kd [4] [nM]
AAAAAAAAAAACUAGGAUAUUUAACGGACAACAUGAGGAUCACCCAUGUCACAAAAAAAAAUAGUAAAGAAGGAGUAAAAAAAAAA,32.7,31.8,–,–
AAAAAAAAAACUGAGGAUAUCAGGGAUGGUACAUGAGGAUCACCCAUGUUGGCGGGCGAAGAAACUGAGAAGGCAGAAAAAAAAAA,114,111,–,–
AAAAAAAAAAGCUAGGAUAUCCAAAAAAAAACAUGAGGAUCACCCAUGUAAAAAAAAAAAAAAUGGGAGAAGGAGCAAAAAAAAAA,52.4,26.9,–,–
AAAAAAAAAAGGCAGGAUAUCCAAAAAAAAACAUGAGGAUCACCCAUGUAAAAAAAAAAAAAAUGGGAGAAGGGUCAAAAAAAAAA,88.8,34,–,–
AAAAAAAAAGUAGAGGAUAUCCAAAUGGCUACAUGAGGAUCACCCAUGUGAAGAAAAGCACAUGAGGAGAAGGCUACAAAAAAAAA,26.7,13.5,–,–
AAAAAACAUGAGGAUCACCCAUGUAAAAAAAUCACAGGAUAUAAGGUCGCGAAAGCGACCUUAGAAGGGUGAUCAA,443,105,–,–
AAAAAACAUGAGGAUCACCCAUGUAAAAAAAUCGCAGGAUAUAAGGUCGCGAAAGCGACCUUAGAAGGGCGAUCCU,267,78.1,–,–
AAAAAACAUGAGGAUCACCCAUGUAAUAAAACGUCAGGAUAUUGAUUUUAUUAUUUAUUGCGAGAAGGGACAAAAA,37.1,24.4,–,–
AAAAAACAUGAGGAUCACCCAUGUCAGGAUAUCUGUAUUCAAUCCUCGGAUUGAAUACAGAGAAGGGACAAAAA,–,–,37.8,54.6
AAAAAACAUGAGGAUCACCCAUGUCAGGAUAUUCGAAAAAAAAAAAAAAAAAAAAAAAGGAGAAGGGACGAAAA,–,–,60.1,50
AAAAACAGAGGAUAUACAAAAUUAUGACGAAAGUCAUAAAAACAUGAGGAUCACCCAUGUAGAAGGCUGGAAAA,–,–,30.4,28.9
AAAAAGGCAGGAUAUGCAUACACACAAAAAAAAAAACUGGGACAUGAGGAUCACCCAUGUAGAAGGGCCAAAAA,–,–,29.4,25.9
AAAAAGUGAGGAUAUGCACUGUCCUGUAGACGCGAGCAGUUGUAGAAGGCACAUGAGGAUCACCCAUGUUUAAA,–,–,25.1,22.5
AAAAAUGGAGGAUAUACAUGAGGAUCACCCAUGUGUGGGCAUACUAUGUCGGCGUCAGGUAGAAGGCCAAAAAA,–,–,40.8,48.9
AAAACAUGAGGAUCACCCAUGUAAAGAACGCUUAAUAGAUCUGAGGAUAUACUAGAAUUUAGGUAGUAGAAGGCAGUGGGUACA,46.6,30.7,–,–
AAAACAUGAGGAUCACCCAUGUAAAGAUCGGUUAAUAGAGGUGAGGAUAUACUAAAUUUUGGGUGGUAGAAGGCACUGGGUACA,187,122,–,–
AAAACGAUGUGAGGAUAUCACCGCUGUGACGGCUGAGAAGGCACAUGAGGAUCACCCAUGUGCAGGCGUGUGUGGGUAAUCCAA,–,–,186,139
AAAACUUCAGAGAAGGACCCAUUGGCGUAAUGGGUAGGAUAUCUGACUUGAGGUGUCCUGACAUGAGGAUCACCCAUGUAUAAA,–,–,381,46
AAAAGACAUGAGGAUCACCCAUGUUAAAACGUAGGAGGAUAUGUAUGGAAAACAUGCUGUACAGAAGGCCUGUGUC,17.3,17.1,–,–
AAAAGUAGAGGAUAUACAUGAGGAUCACCCAUGUAGAAAGGAAGUGUAUAUAUGGCAUGUAGAAGGCUACAUGA,–,–,32.1,34.4
AAAAUCAAAUGAGGAUAUUCAUACACUACAUACGGAGAAGGCAUACAAUCAUGAGGACAUGAGGAUCACCCAUGUUGUGACCAU,29.9,20.9,–,–
AAAAUCUAUAGAGGAUAUCCAUACGCUGCAUACGGAGAAGGCUAACAAUCAUGAGGACAUGAGGAUCACCCAUGUUGUGACCAU,17.6,9.82,–,–
AAAAUCUAUAGAGGAUAUCGUUUUUAAAGAAAAUGAGAAGGCUAACAAUCAUGAGGACAUGAGGAUCACCCAUGUUGUGACCAU,19.6,10.2,–,–
AAAAUCUAUUGAGGAUAUCGUUAUCAAAGAUAAUGAGAAGGCAAACAAUCAUGAGGACAUGAGGAUCACCCAUGUUGUGACCAU,22.3,10.8,–,–
AAAAUCUAUUGAGGAUAUUCAUACACUACAUACGAAGAAGGCAAACAAUCAUGAGGACAUGAGGAUCACCCAUGUUGUGACCAU,24,15.5,–,–
AAAAUGCAAGGAUAUACAUGAGGAUCACCCAUGUAGAAGGAAGCGAGGGUUUCCUGCUGUAGAAGGUGCUACAG,–,–,23,20.5
AAAAUGUAAGGAUAUGCUGCUCGUCACUUGCGUGAUGAGUAGCAGAAGGUACAUGAGGAUCACCCAUGUAAAGA,–,–,32.7,45.8
AAAAUUUAUUGAGGAUAUUCAUACACUGUAUACGGAGAAGGCAAACAAUCAUGAGGACAUGAGGAUCACCCAUGUUGUGACCAU,18.5,12.2,–,–

Sequence,apparent Kd [1] [nM],apparent Kd [2] [nM],apparent Kd [3] [nM],apparent Kd [4] [nM]
AAACACAAACAUGAGGAUCACCCAUGUGGCGAAAGCCUUGGGAGAAGGGCGAUUGCAAAGCAAUCGCAGGAUAUUCGUAUUGUG,370,26.9,–,–
AAACACAAACAUGAGGAUCACCCAUGUUAUGAAGAUACUGGGAGAAGGGCGAUUGCAAAGCAAUCGCAGGAUAUUCGUAUUGUG,50.4,14.5,–,–
AAACAUGUCCGAGGAUAUCUGGAAACAUUUUCAAGAGAAGGCGGACAUGAGGAUCACCCAUGUCUCUCCUCAUCAACUACAAAU,–,–,21.2,181
AAAGCAACAUGAGGAUCACCCAUGUAGGAUAUCGCUAUUGUAAUCAUGAAACAUGAUUACAAUAGCGAGAAGGACAUAUGCUAA,–,–,9.26,10.8
AAAGCAACAUGAGGAUCACCCAUGUAGGAUAUCGCUAUUGUAAUCAUGAAACAUGAUUACAAUAGCGAGAAGGACAUAUGCUGG,–,–,21.7,23.3
AAAGCGUGAGGAUAUGAGGCGCCGGGCCGGUUGGUGCGGAUUCAGAAGGCACAUGAGGAUCACCCAUGUAGGAA,–,–,23.4,36.2
AAAGGACGAGGAUAUACAUGAGGAUCACCCAUGUAAAAAGCAUAAUAAAAUAACUUAUGUAGAAGGCGUCCAAA,–,–,21.9,108
AAAGUGUUAGGAUAUGUGAAGGCGUCUGAUAGACGAGGCCUGCAGAAGGGACAUGAGGAUCACCCAUGUAAAAA,–,–,56.8,26
AAAUAAAUCACAGGAUAUCUAGGGAUACAUGAGGAUCACCCAUGUUUGCAAAGAGAAGGGUGACAGUAUUAUCAGAUCAACAAU,210,38.1,–,–
AAAUAAAUUAGUAUGAUAUCUUCACAUGAGGAUCACCCAUGUCAGGAUAUUUGUCCUAAAAGGACAGAGAAGGGACAUACUAUA,–,–,6.08,8.31
AAAUAGACAGGAUAUGCAUGAAAAUUAAAAAAAAAAAAAAAACAUGAGGAUCACCCAUGUAGAAGGGUCAAAAA,–,–,107,99.5
AAAUAGAUACAUGAGGAUCACCCAUGUUAAUAGGUGUUUGUCAGAAGGCAUUAUGAGAGAAUUAAUGAGGAUAUGAAAUAUGAU,39.3,22.8,–,–
AAAUAGGCAGGAUAUACAUGAGGAUCACCCAUGUGCCUAUGAAAGGUAAUUUUGAAAGGUAGAAGGGCCUAAAA,–,–,10.5,12.1
AAAUAGUUAGGAUAUACAUGAGGAUCACCCAUGUGGACUUAUGGCGAUUAAUUUAGUGGUAGAAGGGACUCAAA,–,–,53.8,51.4
AAAUAUAAGCGAGGAUAUAUACAUGAGGAUCACCCAUGUCCCAUGUCAUGAGCAUCAGCCAUGUAGUAGAAGGCGCACAUGAGG,–,–,100,53.5
AAAUUCAGAGGAUAUGCGCAUAGAUAAGACUUUUUUUCUUAACAUGAGGAUCACCCAUGUAGAAGGCUGUAAUA,–,–,18.4,16.7
AAAUUUAACGAAGGAUAUGCUGACAUGAGGAUCACCCAUGUGUGCCUUGUGUUGCUGAUUAGGUUGCAGAAGGUCGUAUACAUA,–,–,330,1230
AAAUUUAACGAAGGAUAUGGAUACAUGAGGAUCACCCAUGUUUAUUUUGUGAUCUUGUAUAAGUACCAGAAGGUCGUAUACAUA,–,–,165,459
AACAAACAUGAGGAUCACCCAUGUAAGGAUAUACGAAACAAACAAACAAACAAACAAAGUAGAAGGUACAGGAA,–,–,19.4,18.3
AACAACCUAGGAUAUACAUGAGGAUCACCCAUGUUACUACUGGGUAAUCCCAAUUCGAGUAGAAGGAGGAUCAA,–,–,47.7,87
AACAAUAAGGAGGAUAUCGUAUCGGAAACGAUACGAGAAGGCUUAACAUGAGGAUCACCCAUGUUCCUCAAUAA,–,–,31.6,60
AACAAUCUAUCUGAGGAUAUCAUGAAAAAAACAUGAGGAUCACCCAUGUGCAGGAAAACUGCAUAUGAGAAGGCAGAUAGAUUGU,603,26.2,–,–
AACAGUACAGGAUAUACAUGAGGAUCACCCAUGUGAGAAUUAAGUGGCGUACCACAAAGUAGAAGGGUACUGGA,–,–,36.9,133
AACAGUACAGGAUAUACAUGAGGAUCACCCAUGUGAGAAUUAAGUGGCGUACCACAUAGUAGAAGGGUACUGGA,–,–,71,156
AACAUGGUAUCAGGAUAUGGGUGUCACAACCACUCAGAAGGGAUACCGAUGACAUGAGGAUCACCCAUGUCGCUAUUUACCUGU,17.2,7.98,–,–
AACAUGUCAGGAUAUGCAAAAGGAGACUGACACGCGAGUGAGCAGAAGGGACAUGAGGAUCACCCAUGUUCAAA,–,–,18.3,16
AACAUUCUAUCUCAGGAUAUCAUGUCAAAGACAUGAGGAUCACCCAUGUACCAGGAAACUGGUUAUGAGAAGGGAGAUAGAAUGA,1220,227,–,–
